In assay [1] the test system is KB. Description: Cytotoxicity against human KB cells at 20 ug/ml after 3 days. In kind it is functional, cell-based.
Assay [2] deals with A549. Description: Cytotoxicity against human A549 cells at 20 ug/ml after 3 days. In kind it is functional, cell-based.
In assay [3] the test system is HCT-8. Description: Cytotoxicity against human HCT8 cells at 20 ug/ml after 3 days. In kind it is functional, cell-based.
For assay [4], the system named is DU-145. Nature of the assay: Cytotoxicity against human DU145 cells at 20 ug/ml after 3 days. In kind it is functional, cell-based.
A short description of assay [5]: Inhibition of Nitric oxide synthase activity in mouse BV2 cells assessed as LPS-induced NO production after 24 hrs by Griess reaction. In kind it is cell-based. The conditions noted are these: BV-2, 24 h. The procedure, abridged: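 Murine BV2 microglia were cultured in DMEM with 5% FBS and given 1–50 µM drug with 0.5 µg/mL LPS. Nitrite accumulated in the medium over 24 h was measured by Griess reagent. IC50 values are means ± SEM from 3–6 experiments on different days using different passages.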

Assay [6] concerns BV-2. Nature of the assay: Inhibition of NADPH oxidase mediated-ROS production in mouse BV2 cells. In kind it is cell-based. In short, it runs like this:
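Compounds were incubated with 50 µg microglial cell homogenate for 20 min at 37 °C in the dark. Superoxide production was started with 200 µM NADPH, and chemiluminescence was followed for 30 min; the AUC represents ROS production. DPI served as positive control.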

For assay [7], the system named is BV-2. Nature of the assay: Inhibition of NF-kappaB nuclear translocation in LPS-stimulated mouse BV2 cells at 1 uM by Western blotting. In kind it is cell-based. In general terms: A western blot detects proteins with antibodies after separation by electrophoresis.
Assay [8] has as its system BV-2. Description: Reduction in iNOS protein expression in LPS-stimulated mouse BV2 cells at 1 uM by Western blotting.
For assay [9], the system named is KB. Description: Cytotoxicity against human KB cells after 3 days. In kind it is functional. The conditions noted are these: 72 h. The procedure, abridged:
(§1)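 Seeded at 1500–7500 cells/well; compounds added from DMSO-diluted stock. After 3 days, attached cells were fixed with cold 50% TCA, stained with 0.4% sulforhodamine B and read at 562 nm. EC50 is the concentration reducing growth by 50%, averaged over at least three independent determinations. Cells were grown in RPMI-1640 with […], 0.25% bicarbonate and 10% FBS.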

Assay [10] concerns A549. Nature of the assay: Cytotoxicity against human A549 cells after 3 days. In kind it is functional. The conditions noted are these: A549, 72 h. In short, it runs like this:
as §1

Assay [11] concerns HCT-8. Nature of the assay: Cytotoxicity against human HCT8 cells after 3 days. In kind it is functional. The conditions noted are these: HCT-8, 72 h. The procedure, abridged: as §1
Assay [12] relates to DU-145. Nature of the assay: Cytotoxicity against human DU145 cells after 3 days. In kind it is functional. To be noted: DU-145, 72 h. In short, it runs like this:
as §1

The test system of assay [13] is HT-29. Description: Cytotoxicity against human HT-29 cells for 24 hrs by MTT assay. In kind it is functional, cell-based. In short, it runs like this: (§2)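 HT-29 cells in 96-well plates were exposed to 0–50 µM for 24 h, or to 30 µM for 12–72 h. MTT was then added for 4 h at 37 °C in the dark, and formazan was dissolved in DMSO and read at 570 nm. Viability is expressed as % of untreated OD, run in triplicate, mean±SD.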

The subject of assay [14] is HT-29. Description: Cytotoxicity against human HT-29 cells at 30 uM by MTT assay. In kind it is functional, cell-based. The conditions noted are these: TDE = time-dependent effect. In short, it runs like this: as §2
A general note: Tetrazolium assays rely on reduction of a dye to a coloured formazan, in cell work by metabolically active cells.

Assay [15] concerns HT-29. Description: Cytotoxicity against human HT-29 cells assessed as nuclear shrinkage and chromatin condensation at 30 uM for 24 hrs using DAPI staining by fluorescence microscopy relative to untreated cells. In kind it is functional, cell-based. In short, it runs like this: (§3)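 HT-29 cells, kept in RPMI-1640 with FBS and penicillin/streptomycin, were treated for 24 or 48 h. They were fixed in 4% paraformaldehyde for 30 min and stained with 1 µg/mL DAPI for 30 min in the dark. Nuclear morphology was examined by fluorescence microscopy at ×200.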

Assay [16] has as its system HT-29. Description: Cytotoxicity against human HT-29 cells assessed as nuclear shrinkage and chromatin condensation at 50 uM for 24 hrs using DAPI staining by fluorescence microscopy relative to untreated cells. In kind it is functional, cell-based. The procedure, abridged: as §3
Assay [17] has as its system HT-29. Description: Cytotoxicity against human HT-29 cells assessed as nuclear shrinkage and chromatin condensation at 30 uM for 48 hrs using DAPI staining by fluorescence microscopy relative to untreated cells. In kind it is functional, cell-based. In short, it runs like this:
as §3

Assay [18] deals with HT-29. Nature of the assay: Cytotoxicity against human HT-29 cells assessed as nuclear shrinkage and chromatin condensation at 50 uM for 48 hrs using DAPI staining by fluorescence microscopy relative to untreated cells. In kind it is functional, cell-based. The procedure, abridged: as §3
For assay [19], the system named is HT-29. Description: Induction of apoptosis in human HT-29 cells assessed as DNA fragmentation at 30 uM using TUNEL staining by flow cytometry. In kind it is functional, cell-based. The procedure, abridged: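 HT-29 cells in 6-well plates were treated with 30 µM for 24 and 48 h and harvested. They were labeled with TdT enzyme at 37 °C for 1 h, then FITC anti-digoxigenin conjugate at 37 °C for 30 min in the dark. TUNEL-positive cells were counted by flow cytometry, in triplicate.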

The test system of assay [20] is HT-29. Nature of the assay: Induction of apoptosis in human HT-29 cells at 30 uM for 24 hrs pretreated with caspase 3 inhibitor […] for 1 hr by MTT assay. In kind it is functional, cell-based. In short, it runs like this: (§4)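 HT-29 cells were pretreated for 1 h with caspase-3, -8 or -9 inhibitor (dissolved in DMSO, diluted in medium), then given 30 µM for 24 h. Viability was read by MTT at 570 nm, in triplicate.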

Assay [21] relates to HT-29. Nature of the assay: Induction of apoptosis in human HT-29 cells at 30 uM for 24 hrs pretreated with caspase 9 inhibitor Z-LEHD-FMK for 1 hr by MTT assay. In kind it is functional, cell-based. In short, it runs like this: as §4
Assay [22] has as its system HT-29. Nature of the assay: Induction of apoptosis in human HT-29 cells at 30 uM for 24 hrs pretreated with caspase 8 inhibitor Z-IETD-FMK for 1 hr by MTT assay. In kind it is functional, cell-based. The procedure, abridged: as §4
For assay [23], the system named is HT-29. Description: Induction of apoptosis in human HT-29 cells assessed as increased expression of Fas/CD95 protein by Western blotting. In kind it is functional, cell-based. The procedure, abridged: (§5)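 Total or cytosolic extracts (30 µg protein) from treated HT-29 cells were run on SDS-PAGE and transferred to PVDF. Blots were probed for 12 h with monoclonal antibodies to the named protein, followed by an HRP secondary, and detected by ECL.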

In assay [24] the test system is HT-29. Description: Induction of apoptosis in human HT-29 cells assessed as increased expression of FADD protein by Western blotting. In kind it is functional, cell-based. The procedure, abridged:
as §5

Assay [25] deals with HT-29. Description: Induction of apoptosis in human HT-29 cells assessed as increased expression of cytosolic cytochrome C protein by Western blotting. In kind it is functional, cell-based. In short, it runs like this:
as §5

The subject of assay [26] is HT-29. Nature of the assay: Induction of apoptosis in human HT-29 cells assessed as increased expression of Apaf-1 protein by Western blotting. In kind it is functional, cell-based. In short, it runs like this:
as §5

The subject of assay [27] is HT-29. Description: Induction of apoptosis in human HT-29 cells assessed as increased expression of AIF protein by Western blotting. In kind it is functional, cell-based. In short, it runs like this:
as §5

Assay [28] deals with HT-29. Nature of the assay: Induction of apoptosis in human HT-29 cells assessed as increased expression of Endo G protein by Western blotting. In kind it is functional, cell-based. The procedure, abridged: as §5
Assay [29] concerns HT-29. Nature of the assay: Induction of apoptosis in human HT-29 cells assessed as increased expression of caspase 3 protein by Western blotting. In kind it is functional, cell-based. In short, it runs like this: as §5
In assay [30] the test system is HT-29. Nature of the assay: Induction of apoptosis in human HT-29 cells assessed as increased expression of Bax protein by Western blotting. In kind it is functional, cell-based. The procedure, abridged: as §5
Assay [31] deals with HT-29. Nature of the assay: Induction of apoptosis in human HT-29 cells assessed as increased expression of t-Bid protein by Western blotting. In kind it is functional, cell-based. The procedure, abridged: as §5
Assay [32] concerns HT-29. Nature of the assay: Induction of apoptosis in human HT-29 cells assessed as decreased expression of pro-caspase-8 protein by Western blotting. In kind it is functional, cell-based. The procedure, abridged:
as §5

Assay [33] concerns HT-29. Nature of the assay: Induction of apoptosis in human HT-29 cells assessed as decreased expression of pro-caspase-9 protein by Western blotting. In kind it is functional, cell-based. In short, it runs like this:
as §5

Assay [34] relates to HT-29. Nature of the assay: Induction of apoptosis in human HT-29 cells assessed as decreased expression of Bcl-2 protein by Western blotting. In kind it is functional, cell-based. The procedure, abridged: as §5
The test system of assay [35] is HT-29. Nature of the assay: Induction of apoptosis in human HT-29 cells assessed as caspase 3 activation at 30 uM for 24 hrs by MTT assay. In kind it is functional, cell-based.
For assay [36], the system named is HT-29. Description: Induction of apoptosis in human HT-29 cells assessed as caspase 8 activation at 30 uM for 24 hrs by MTT assay. In kind it is functional, cell-based.
Assay [37] relates to HT-29. Nature of the assay: Induction of apoptosis in human HT-29 cells assessed as caspase 9 activation at 30 uM for 24 hrs by MTT assay. In kind it is functional, cell-based.

The source made the active and inactive calls. The calls are words filed in the database; no cut-off is given here.

For orientation: IC50 means the point on the concentration scale where inhibition reaches its midpoint. The term GI50 denotes the concentration giving 50% growth inhibition. Low values mean more potent growth inhibition, high ones less potent growth inhibition.

As to `COc1ccc(/C=C/C(=O)c2ccc(N3CCN(Cc4cc(C(=O)/C=C/c5ccc(OC)cc5)ccc4O)CC3)cc2)cc1`, the result with KB [1], with A549 [2], in the assay with HCT-8 [3] and in the assay with DU-145 [4] was inactive. Further, the half-inhibitory concentration (IC50) in assay [5] came to 500 nM. For the same compound, the inhibition entry with BV-2 [6] is “inactive”. Besides, the inhibition entry in the assay on BV-2 [7] and with BV-2 [8] was “Active” each time.

As for `O=C(/C=C/c1ccccn1)c1ccc(N2CCN(Cc3cc(C(=O)/C=C/c4ccccn4)ccc3O)CC2)cc1`, the GI50 with KB [9] was determined as 1230 nM; with A549 [10], 1080 nM; in the assay on HCT-8 [11] it was 1260 nM; with DU-145 [12], 1250 nM. Also, the IC50 in [5] was 1400 nM. For the same compound, in the assay on BV-2 [6], the inhibition result was “inactive”.

Turning to `COc1cc(C(=O)/C=C/c2cccnc2)cc(CN2CCN(c3ccc(C(C)=O)cc3)CC2)c1O`, the GI50 in the assay with KB [9] was determined as 13100 nM; in the assay on A549 [10], 9770 nM; in the assay on HCT-8 [11] it was 11200 nM; in the assay on DU-145 [12], 9980 nM. The Activity entry with HT-29 [13] was “Dose-dependent effect”; in the assay with HT-29 [14] it was “tde”. Moreover, the result in the assay with HT-29 [15], in the assay on HT-29 [16], in the assay on HT-29 [17], with HT-29 [18], in the assay on HT-29 [19] and in the assay with HT-29 [23] was Active. Besides, the result with HT-29 [24], with HT-29 [25], in the assay with HT-29 [26], in the assay with HT-29 [27], in the assay on HT-29 [28] and in the assay on HT-29 [29] was Active. The outcome in the assay with HT-29 [30], with HT-29 [31], in the assay on HT-29 [32], with HT-29 [33], in the assay with HT-29 [34] and with HT-29 [35] was Active. Also, the result with HT-29 [36] and in the assay on HT-29 [37] was Active. Moreover, the outcome in the assay with HT-29 [20], in the assay on HT-29 [21] and in the assay on HT-29 [22] was inactive. In addition, in assay [5], the IC50 amounted to 3500 nM. In addition, the inhibition entry in the assay on BV-2 [6] is “inactive”.

On to `O=C(/C=C/c1cccnc1)c1ccc(N2CCN(Cc3cc(C(=O)/C=C/c4cccnc4)ccc3O)CC2)cc1`, for which the GI50 with KB [9] is 1660 nM; with A549 [10], 1470 nM; with HCT-8 [11], 1400 nM; in the assay on DU-145 [12], 2190 nM. Moreover, in assay [5], the IC50 was found to be 300 nM. Also, the inhibition entry with BV-2 [6] is “inactive”. In addition, the inhibition result in the assay on BV-2 [7] and with BV-2 [8] was “Active” each time.

In the case of `CC(=O)c1ccc(N2CCN(Cc3cc(C(=O)/C=C/c4ccc[nH]4)ccc3O)CC2)cc1`, the GI50 in the assay with KB [9] is 19000 nM; in the assay with A549 [10] it was 20100 nM; in the assay with HCT-8 [11] it was 24700 nM; with DU-145 [12] it was 17900 nM. The IC50 in assay [5] was determined as 1700 nM. In the assay on BV-2 [6], the inhibition entry is “inactive”.
